Results on two compounds are retold here after ChEMBL document CHEMBL1240390, “Activity of dalbavancin against Bacillus anthracis in vitro and in a mouse inhalation anthrax model” (Antimicrob Agents Chemother, 2010).

In brackets after ≈: the same amount, converted by molar mass.

The subject of data set [1] is Bacillus anthracis. Briefly: Antimicrobial activity against Bacillus anthracis str. Ames infected in BALB/c mouse prophylaxis model assessed as mouse survival at 60 mg/kg, ip administered 48 hrs post infection every 36 hrs for 14 days measured after 42 days. Format: functional. Conditions: route intraperitoneal.
Data set [2] relates to Mus musculus. Briefly: T>MIC in ICR mouse at 20 mg/kg, ip. Details: dose 20 mg/kg, route intraperitoneal. The note with it: in vivo. Format: ADME, organism-based.
Data set [3] in a line: Ratio of fAUC in ICR mouse at 20 mg/kg, ip to MIC against Bacillus anthracis Ames. Format: functional. The note with it: route intraperitoneal. In short, it runs like this: (§1)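 Female ICR mice (23 to 27 g) received a single i.p. dose of 5 or 20 mg/kg in 5% glucose. Plasma was taken by cardiac puncture from 0.08 to 144 h, with 3 mice per dose and time point. Total drug was measured by microbiological agar diffusion, and parameters were derived noncompartmentally. Free values assume 1.6% unbound and are divided by the Ames-strain MIC.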

The nature of data set [4]: Cmax in ICR mouse at 20 mg/kg, ip after 2 hrs. In kind it is ADME, organism-based. The note with it: in vivo. Details: dose 20 mg/kg, route intraperitoneal. The essentials:
(§2)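 Female ICR mice, 23 to 27 g, given single 5 or 20 mg/kg doses i.p. or i.v. (tail vein) in 5% glucose. Plasma was taken by cardiac puncture under halothane at 0.08 to 144 h, with 3 mice per route, dose and time point. Total drug was measured by microbiological agar diffusion assay; parameters came from noncompartmental analysis.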

The subject of data set [5] is Bacillus anthracis. Description: Antimicrobial activity against Bacillus anthracis str. Ames infected in BALB/c mouse prophylaxis model assessed as mouse survival at >=30 mg/kg, ip administered 24 hrs post infection every 36 hrs for 14 days measured after 42 days. Format: functional.
Data set [6] in a line: Ratio of fCmax in ICR mouse at 5 mg/kg, ip after 2 hrs to MIC for Bacillus anthracis Ames. Format: functional. The note with it: route intraperitoneal. The essentials: as §1
Data set [7] is described as follows: Cmax in ICR mouse at 5 mg/kg, ip after 2 hrs. Format: ADME, organism-based. Details: dose 5 mg/kg, route intraperitoneal. Conditions: in vivo. The essentials:
as §2

Data set [8] deals with Bacillus anthracis. Description: Antimicrobial activity against Bacillus anthracis str. Ames after 18-24 hrs by broth microdilution method. Format: functional.
For data set [9], the system named is Mus musculus. Briefly: T>MIC in ICR mouse at 5 mg/kg, ip. In kind it is ADME, organism-based. Details: dose 5 mg/kg, route intraperitoneal. Conditions: in vivo.
Data set [10] is described as follows: AUC (0-infinity) in ICR mouse at 20 mg/kg, iv. Format: ADME, organism-based. Details: time infinity, dose 20 mg/kg, route intravenous. The note with it: plasma. In short, it runs like this: as §2
A short description of data set [11]: AUC in patient with skin and soft tissue infections at 1000 mg, iv after 7 days. In kind it is ADME, organism-based. The note with it: human, plasma.
The test system of data set [12] is Mus musculus. Description: fAUC in ICR mouse at 20 mg/kg, ip. In kind it is ADME, organism-based. Further details: dose 20 mg/kg, route intraperitoneal. The note with it: in vivo.
Data set [13] in a line: Half life in ICR mouse at 20 mg/kg, ip. Format: ADME, organism-based. Further details: dose 20 mg/kg, route intraperitoneal. The note with it: in vivo. In short, it runs like this: as §2
A short description of data set [14]: Ratio of fAUC in ICR mouse at 5 mg/kg, ip to MIC against Bacillus anthracis Ames. Conditions: route intraperitoneal. In kind it is functional. In short, it runs like this: as §1
Data set [15] relates to Bacillus anthracis. Description: Antimicrobial activity against Bacillus anthracis str. Ames infected in BALB/c mouse assessed as mouse survival at 30 mg/kg, ip bid administered 24 hrs post infection for 14 days measured after 42 days. The note with it: route intraperitoneal. In kind it is functional.
The test system of data set [16] is Bacillus anthracis. Description: Antimicrobial activity against Bacillus anthracis str. Ames infected in BALB/c mouse prophylaxis model assessed as mouse survival at 120 mg/kg, ip administered 36 hrs post infection every 72 hrs for 14 days measured after 42 days. Format: functional. The note with it: route intraperitoneal.
Data set [17] relates to Bacillus anthracis. Briefly: Antimicrobial activity against Bacillus anthracis str. Ames infected in BALB/c mouse prophylaxis model assessed as mouse survival at >=15 mg/kg, ip administered 24 hrs post infection every 36 hrs for 14 days measured after 42 days. In kind it is functional.
The nature of data set [18]: AUC (0-infinity) in ICR mouse at 5 mg/kg, iv. In kind it is ADME, organism-based. Details: time infinity, dose 5 mg/kg, route intravenous. Conditions: plasma. The essentials: as §2
The subject of data set [19] is Bacillus anthracis. Description: Antimicrobial activity against Bacillus anthracis str. Ames infected in BALB/c mouse prophylaxis model assessed as mouse survival at 60 mg/kg, ip administered 36 hrs post infection every 36 hrs for 14 days measured after 42 days. The note with it: route intraperitoneal. In kind it is functional.
Data set [20] is described as follows: Plasma concentration in ICR mouse at 20 mg/kg, ip after 6 days. Details: dose 20 mg/kg, route intraperitoneal. In kind it is ADME, organism-based. The essentials:
as §2

Data set [21] can be described thus: AUC (0-infinity) in ICR mouse at 5 mg/kg, ip. In kind it is ADME, organism-based. Details: dose 5 mg/kg, route intraperitoneal, time infinity. Conditions: plasma. In short, it runs like this:
as §2

The subject of data set [22] is Mus musculus. Description: fCmax in ICR mouse at 5 mg/kg, ip after 2 hrs. Format: ADME, organism-based. Further details: dose 5 mg/kg, route intraperitoneal. Conditions: in vivo.
Data set [23] can be described thus: Half life in ICR mouse at 5 mg/kg, ip. Format: ADME, organism-based. Details: dose 5 mg/kg, route intraperitoneal. Conditions: in vivo. In short, it runs like this: as §2
Data set [24] in a line: Ratio of fCmax in ICR mouse at 20 mg/kg, ip single dose after 2 hrs to MIC for Bacillus anthracis Ames. In kind it is functional. Conditions: route intraperitoneal. The essentials:
as §1

Data set [25] can be described thus: AUC (0-infinity) in ICR mouse at 20 mg/kg, ip. Format: ADME, organism-based. Further details: time infinity, dose 20 mg/kg, route intraperitoneal. Conditions: plasma. In short, it runs like this: as §2
The subject of data set [26] is Mus musculus. Briefly: fCmax in ICR mouse at 20 mg/kg, ip after 2 hrs. In kind it is ADME, organism-based. Conditions: in vivo. Details: dose 20 mg/kg, route intraperitoneal.
The subject of data set [27] is Mus musculus. Briefly: fAUC in ICR mouse at 5 mg/kg, ip. Details: dose 5 mg/kg, route intraperitoneal. Conditions: in vivo. In kind it is ADME, organism-based.
Data set [28] deals with Bacillus anthracis. Description: Antimicrobial activity against Bacillus anthracis after 18-24 hrs by broth microdilution method. In kind it is functional. In general terms: Broth dilution looks for growth in wells or tubes with falling amounts of substance.
Data set [29] deals with Bacillus anthracis. Description: Antimicrobial activity against Bacillus anthracis str. Ames infected in BALB/c mouse prophylaxis model assessed as mouse survival at 120 mg/kg, ip administered 48 hrs post infection every 72 hrs for 14 days measured after 42 days. In kind it is functional. Conditions: route intraperitoneal.

As to `CN[C@H]1C(=O)N[C@@H]2Cc3ccc(cc3)Oc3cc4cc(c3O[C@@H]3O[C@H](C(=O)O)[C@@H](O)[C@H](O)[C@H]3NC(=O)CCCCCCCCC(C)C)Oc3ccc(cc3Cl)[C@@H](O)[C@@H]3NC(=O)[C@H](NC(=O)[C@@H]4NC(=O)[C@@H](NC2=O)c2cc(cc(O)c2Cl)Oc2cc1ccc2O)c1ccc(O)c(c1)-c1c(O[C@H]2O[C@H](CO)[C@@H](O)[C@H](O)[C@@H]2O)cc(O)cc1[C@@H](C(=O)NCCCN(C)C)NC3=O` [DALBAVANCIN], the Activity in the data set on Bacillus anthracis [1] is on record as 70%; with Bacillus anthracis [5], 80%; in the data set on Bacillus anthracis [15], 100%; with Bacillus anthracis [16] it was 70%; in the data set with Bacillus anthracis [17], 80%; in the data set on Bacillus anthracis [19] it was 70%. Further, the Activity with Bacillus anthracis [29] is 70%. Besides, the “T>MIC” value in the data set on Mus musculus [2] is 38 h; with Mus musculus [9], 17.8 h. Moreover, the Ratio in [3] came out at 227; in data set [6] it was 4; in data set [14], 46.7; in data set [24], 19. The Cmax in data set [4] was determined as 71300 ng/mL; in [7], 15200 ng/mL. In the data set with Bacillus anthracis [8], this compound returned an MIC of 0.06 µg/mL (≈ 0.033 µM). Further, the AUC(0-inf) is 1070 µg·h/mL in data set [10], 200 µg·h/mL in [18], 176 µg·h/mL in data set [21] and 848 µg·h/mL in data set [25]. The compound also came in with an AUC at 168 h in data set [11] of 756 µg·h/mL. Also, the figures for the fAUC with Mus musculus [12] and in the data set with Mus musculus [27] were 13.6 µg·h/mL and 2.8 µg·h/mL, respectively. The half-life in data set [13] and in data set [23] was 53.4 h each time. The concentration at 144 h in [20] is no less than 400 ng/mL. Moreover, the figures for the fCmax with Mus musculus [22] and in the data set with Mus musculus [26] were 0.24 mg/L and 1.14 mg/L, respectively. The compound also registered an MIC50 with Bacillus anthracis [28] of 0.06 µg/mL (≈ 0.033 µM). The MIC90 in the data set on Bacillus anthracis [28] is 0.25 µg/mL (≈ 0.138 µM).
The compound `CN[C@H](CC(C)C)C(=O)N[C@H]1C(=O)N[C@@H](CC(N)=O)C(=O)N[C@H]2C(=O)N[C@H]3C(=O)N[C@H](C(=O)N[C@H](C(=O)O)c4cc(O)cc(O)c4-c4cc3ccc4O)[C@H](O)c3ccc(c(Cl)c3)Oc3cc2cc(c3O[C@@H]2O[C@H](CO)[C@@H](O)[C@H](O)[C@H]2O[C@H]2C[C@](C)(N)[C@H](O)[C@H](C)O2)Oc2ccc(cc2Cl)[C@H]1O` [VANCOMYCIN] registered an MIC in the data set with Bacillus anthracis [28] of 2 µg/mL (≈ 1.38 µM).

Broadly, the Cmax is the maximum level reached in the sampled fluid or tissue. The term MIC denotes the smallest concentration in the dilution series that meets the test's criterion for growth inhibition. A low value points to greater potency. For orientation: AUC(0-inf) means total exposure, with the tail of the curve extrapolated. A high value points to more exposure. For orientation: AUC means concentration integrated over time. A low value points to less exposure. As a reminder, the half-life is how long it takes for the measured level to halve. Higher therefore signals slow decline. As a reminder, the MIC50 is an inhibitory concentration at the 50% level, which refers to growth in some studies and to a panel of isolates in others. By MIC90 is commonly meant an inhibitory concentration at the 90% level, which refers to growth in some studies and to a panel of isolates in others. Low values mean greater potency, high ones weaker potency.
